Hits are enriched below; roughly 1.8% of the tested compounds scored in any of these assays.
DDE Tn7 FP inh: disrupts Tn7 cyclic peptide binding to fibrin D-Dimer-E complex | FP displacement of FITC-Tn7 peptide from fibrin DD(E); 0% = median of compound wells per plate | inhibition, % at 8.3 µM | AID 720508 | actives 0.13% (n = 370,000);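 active = inhibition above the mean of compounds falling within the control limits plus 3 SD of them, cut at about 14% in these data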;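 also: 0% = plate median of compound wells and 100% = 10 µM Aha-Tn7 peptide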
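Test system: human clot-derived fibrin DD(E) complex / Quantity: 2 µM final DD(E) protein / Incubation: 10 min plus 3 h, room temperature / Measured by: fluorescence polarization / Benchmarks: high control of 10 µM Aha-Tn7 peptide / Replicates: singlicate testing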
ARNT-TACC3 inh: disruptors of human ARNT/TACC3 interaction; Q9Y6A5; AlphaScreen His-ARNT PAS-B/GST-TACC3 binding, luminescence; TACC3 fragment carries E629A point mutation; inhibition, % at 9.99 µM; actives 0.66% (n = 390,000); AID 623870;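 active = mean inhibition of replicates at least 50% and at least half of replicates each reaching 50%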;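 also: 0% = complete ARNT plus TACC3 wells and 100% = ARNT alone without TACC3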
DDE Tn6 FP inh: inhibitors of Tn6 peptide binding to human fibrin DD(E) | P02675 | Fibrin DD(E) TRITC-Tn6 fluorescence polarization displacement | inhibition, % at 8.3 µM | actives 0.21% (n = 370,000) | AID 720509;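 active = inhibition above a per-campaign cutoff: mean of compounds within control limits plus 3 SD, cut at about 15% in these data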;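 also: 0% = median of all compound wells on the plate and 100% = blocking peptide control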
CAL PDZ FP-1: inhibitors of human CAL PDZ peptide binding. Q9HD26. purified CAL PDZ, TMR-peptide fluorescence polarization, 1 h. inhibition, % at 20 µM. actives 0.02% (n = 330,000). AID 504414;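 active = highest replicate inhibition of at least 40%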;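 also: plate controls were DMSO neutral control wells for no effect and unlabeled competitor peptide control wells for full effect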
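System: tagged CAL PDZ domain. Schedule: 1 h room-temperature incubation prior to read. Signal: fluorescence polarization (mP). Measure: percent inhibition from loss of millipolarization.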
CAL PDZ FP-2: inhibitors of human CAL PDZ peptide binding. inhibition, % at 24.9 µM. AID 602252. actives 0.92% (n = 300,000). purified CAL PDZ, TMR-peptide fluorescence polarization, 1 h. Q9HD26;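 active = mean inhibition of at least 30% with at least half of replicates also reaching 30%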;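 also: 0% = DMSO neutral control and 100% = excess unlabeled competitor peptide PRC23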
GRK2 aptamer HTS: inhibitors of human GRK2 displacing RNA aptamer. inhibition of aptamer binding, % at 10 µM. bead flow cytometry, FAM-aptamer displacement from GRK2. actives 0.59% (n = 330,000). P25098;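 active = inhibition of aptamer binding above 40%, roughly 3 SD of noise, on plates passing a quality check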;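 also: median bead fluorescence of bound FAM aptamer so fluorescent compounds give negative values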
Target sequence (P25098 whole entry, looked up): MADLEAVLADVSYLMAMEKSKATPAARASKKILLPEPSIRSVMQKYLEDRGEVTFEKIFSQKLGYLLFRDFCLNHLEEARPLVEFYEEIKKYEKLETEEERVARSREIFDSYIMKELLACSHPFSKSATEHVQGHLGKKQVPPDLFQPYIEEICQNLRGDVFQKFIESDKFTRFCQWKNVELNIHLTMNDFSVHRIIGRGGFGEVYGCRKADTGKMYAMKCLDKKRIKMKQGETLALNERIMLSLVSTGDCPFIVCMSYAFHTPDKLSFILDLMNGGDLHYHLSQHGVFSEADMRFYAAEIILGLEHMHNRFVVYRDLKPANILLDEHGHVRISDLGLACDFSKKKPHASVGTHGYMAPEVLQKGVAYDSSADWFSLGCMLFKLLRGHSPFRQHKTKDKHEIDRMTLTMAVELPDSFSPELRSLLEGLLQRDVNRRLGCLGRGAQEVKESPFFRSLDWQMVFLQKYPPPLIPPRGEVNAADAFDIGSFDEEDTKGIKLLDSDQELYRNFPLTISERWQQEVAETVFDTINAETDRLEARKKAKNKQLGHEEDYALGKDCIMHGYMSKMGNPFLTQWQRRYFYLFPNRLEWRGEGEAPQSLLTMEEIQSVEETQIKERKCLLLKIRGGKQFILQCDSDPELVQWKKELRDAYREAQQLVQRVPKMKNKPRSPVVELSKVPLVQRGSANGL
Numbers without * were called inactive; / = no result given; + = active, no number.

SMILES	DDE Tn7 FP inh	ARNT-TACC3 inh	DDE Tn6 FP inh	CAL PDZ FP-1	CAL PDZ FP-2	GRK2 aptamer HTS
CC1Sc2ccc(S(=O)(=O)CCC(=O)N3CCCC3)cc2NC1=O (stereo not given)	3	1	-4	0	2	0
CC(=O)NC[C@@H]1[C@H](c2ccc(-c3ccccc3F)cc2)[C@H](CO)N1C(C)=O	/	-6	/	/	/	/
Oc1cccc(NC(=S)N=Nc2c(O)[nH]c3ccccc23)c1	-1	54*	-3	-1	-8	0
CCCC#Cc1ccc2c(c1)O[C@@H](CN(C)C)[C@H](C)CN([C@@H](C)CO)S2(=O)=O	/	-7	/	/	/	/
O=C1C(C2=NC(c3ccccn3)C3C(=O)N(c4ccccc4)C(=O)C23)=C(O)c2ccccc21 (stereo not given)	-3	-2	3	0	/	1
C[C@@H]1CN([C@@H](C)CO)C(=O)c2cccc(NS(C)(=O)=O)c2O[C@@H]1CN(C)C(=O)Nc1ccc2c(c1)OCO2	/	+	/	/	/	/
Cc1nn(C)c(C)c1NC(=S)Nc1ccc(S(=O)(=O)Nc2ncccn2)cc1	-2	-4	3	-1	39*	5
CCOC(=O)C1(CCCc2ccccc2)CCN(Cc2cnn(C)c2)CC1	-2	-4	1	0	75*	0
Cc1nc(N)sc1C(=O)N/N=C/c1ccc([N+](=O)[O-])cc1	-7	/	-9	/	/	0
O=C(O)c1ccccc1CSc1ccccn1	7	-6	-5	1	-1	0
O=C(COC(=O)c1ccc([N+](=O)[O-])o1)Nc1cccc(S(=O)(=O)N2CCOCC2)c1	3	10	2	0	-3	0
CCN1C(Nc2ccccc2)=NC[C@@H]1CC(C)C	0	4	2	0	1	4
C[C@@H]1CN([C@H](C)CO)C(=O)c2cc(NS(=O)(=O)c3cccs3)ccc2O[C@@H]1CN(C)C(=O)Nc1ccc(C(F)(F)F)cc1	/	-4	/	/	/	/
COC(=O)CSc1nnc(CNC(=O)c2ccc(OC)c(OC)c2)n1C	7	-2	-4	-2	38*	7
CCOC(=O)C1=CCN(S(=O)(=O)c2ccccc2Br)C1c1ccc(Cl)cc1 (stereo not given)	-1	/	-2	/	/	/
COc1cccc(-c2cccc(-c3nc(C(=O)O)cc4c3[C@@H](CCO)N(S(=O)C(C)(C)C)C4)c2)c1 (stereo not given in full)	/	43*	/	/	/	/
COc1cccc2c1C(=O)c1c(O)c3c(c(O)c1C2=O)C[C@@](O)(C(=O)CO)C[C@@H]3O[C@H]1C[C@H](N)[C@H](O)[C@H](C)O1	19*	11	+	15	6	27
COC1=CC(=O)c2c(ccc3ncnc(N)c23)C1=O	-6	31*	4	1	-3	/
Cc1ccc(N=Nc2c(N)[nH]n3c(=O)cc(-c4ccccc4)nc23)cc1	11	1	1	1	-2	0
COc1ccc(CC(=O)NNS(=O)(=O)c2ccc(F)cc2)cc1	-8	0	2	-2	2	2
COc1cc2c(cc1OC)-c1cc(Nc3ccc(C(=O)O)cc3)nc(=O)n1CC2	3	46*	7	-1	-4	1
COc1cc(OCC(=O)NC(C)C)cc2c1C(=O)O[C@@H](C)CCCC(=O)CCCCC2	0	11	-6	/	46*	2
CC(=O)NCCNC(=O)c1oc2ccccc2c1CSc1ncn[nH]1	1	1	13	-1	72*	2
Cc1c(C(=O)N2CCCCCC2)nnn1-c1nonc1N	2	-3	-2	0	49*	0
CCOc1ccc(NC(=O)CN(C)C(=O)CC(NC(=O)c2ccccc2)c2ccccc2)cc1OCC (stereo not given)	3	9	-4	-2	-2	0
COc1ccc(OC)c(NC(=O)C2CCCN(S(=O)(=O)c3c(C)noc3C)C2)c1 (stereo not given)	0	1	-1	/	-4	3
Cc1cc(C(=O)NCc2ccc3c(c2)OCO3)ccc1[N+](=O)[O-]	2	-17	8	/	69*	2
O=C(Nc1ccc2nn(-c3ccccc3)nc2c1)c1ccc2c(c1)OCCO2	-4	3	-4	-1	-2	0
C#CCN1[C@@H]2CCN(C2)c2cc(Br)ccc2S1(=O)=O	1	-22	2	0	51*	/
CCc1ccc2[nH]c(C)c(CN3CCCCCC3)c(=O)c2c1	5	9	-4	-1	-2	6

High-throughput results from PubChem BioAssay.
